Experimental data reported in ChEMBL document CHEMBL1781919, “Synthesis and anticonvulsant properties of 1-(amino-N-arylmethanethio)-3-(1-substituted benzyl-2, 3-dioxoindolin-5-yl) urea derivatives” (Eur J Med Chem, 2011).
Calls of active or inactive are those of the source. The rule behind the calls is not given here.

Columns and labels:
[1] = system: Mus musculus; test: Anticonvulsant activity in mouse assessed as protection against subcutaneous pentylenetetrazole-induced seizures at 100 mg/kg, ip after 4 hrs; type: functional, organism-based; parameters: dose 100 mg/kg
[2] = system: Mus musculus; test: Neurotoxicity in mouse assessed as electrically-induced clonic seizures at 100 mg/kg, ip after 0.5 hrs by rotarod test; type: toxicity, organism-based; parameters: dose 100 mg/kg, route intraperitoneal; conditions: in vivo
Summary of the method: (§1)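 Rotorod toxicity in mice given 100 mg/kg i.p., four per time point, alongside the 6 Hz test. The endpoint is inability to maintain balance on the rotorod. Score is N/F, the number of animals showing toxicity over the number tested.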

[3] = system: Mus musculus; test: Anticonvulsant activity in mouse assessed as protection against maximal electroshock-induced seizures at 100 mg/kg, ip after 4 hrs; type: functional, organism-based; parameters: dose 100 mg/kg
Summary of the method: (§2)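 Mouse Test 1: i.p. dosing at 0.01 mL/g. Sets of one, three and one animals receive 30, 100 and 300 mg/kg respectively, each tested at 0.5 h and 4.0 h. Score is N/F, the number of animals protected over the number tested. Screening performed by NINDS following the ADD program protocol.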

[4] = system: Mus musculus; test: Anticonvulsant activity in mouse assessed as protection against maximal electroshock-induced seizures at 300 mg/kg, ip after 4 hrs; type: functional, organism-based; parameters: dose 300 mg/kg; summary of the method: as §2
[5] = Octanol-phosphate buffer partition coefficient, log P of the compound; type: physicochemical
Summary of the method: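 Octanol and phosphate buffer partition run at room temperature (29 °C). After separation, the phases are membrane-filtered and drug in the aqueous phase is measured by UV. PC = (Ct − Ca)/Ca, where Ct is total drug concentration and Ca is aqueous-phase concentration.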

[6] = system: Mus musculus; test: Neurotoxicity in mouse assessed as electrically-induced clonic seizures at 100 mg/kg, ip after 1 hr by rotarod test; type: toxicity, organism-based; parameters: dose 100 mg/kg, route intraperitoneal; conditions: in vivo; summary of the method: as §1
[7] = system: Mus musculus; test: Anticonvulsant activity in mouse assessed as protection against subcutaneous pentylenetetrazole-induced seizures at 300 mg/kg, ip after 0.5 hrs; type: functional, organism-based; parameters: dose 300 mg/kg
[8] = system: Mus musculus; test: Anticonvulsant activity in mouse assessed as protection against maximal electroshock-induced seizures at 30 mg/kg, ip after 4 hrs; type: functional, organism-based; parameters: dose 30 mg/kg; summary of the method: as §2
[9] = system: Mus musculus; test: Anticonvulsant activity in mouse assessed as protection against electrically-induced seizure at 100 mg/kg, ip after 2 hrs by 6Hz psychomotor seizure test; type: functional, organism-based; parameters: dose 100 mg/kg
Summary of the method: (§3)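 Mice pretreated by i.p. injection at 100 mg/kg, then challenged through corneal electrodes at 6 Hz, 32 mA for 3 s, which elicits a psychomotor seizure in 97% of animals. Four mice per time point. Score is N/F, the number of animals protected over the number tested. Testing run under the NINDS Anticonvulsant Screening Program.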

[10] = system: Mus musculus; test: Neurotoxicity in mouse assessed as minimum motor impairment at 100 mg/kg, ip after 0.5 hrs by rotarod test; type: toxicity, organism-based; parameters: dose 100 mg/kg, route intraperitoneal; conditions: in vivo
Summary of the method: (§4)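 Rotorod test for minimal motor impairment in mice given 30, 100 or 300 mg/kg i.p. at 0.01 mL/g, using sets of one, three and one animals, at 0.5 h and 4.0 h. Animals are observed at each dose and time. Score is N/F, the number showing toxicity over the number tested.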

[11] = system: Mus musculus; test: Neurotoxicity in mouse assessed as electrically-induced clonic seizures at 100 mg/kg, ip after 2 hrs by rotarod test; type: toxicity, organism-based; parameters: dose 100 mg/kg, route intraperitoneal; conditions: in vivo; summary of the method: as §1
[12] = system: Mus musculus; test: Neurotoxicity in mouse assessed as electrically-induced clonic seizures at 100 mg/kg, ip after 4 hrs by rotarod test; type: toxicity, organism-based; parameters: dose 100 mg/kg, route intraperitoneal; conditions: in vivo; summary of the method: as §1
[13] = system: Mus musculus; test: Neurotoxicity in mouse assessed as minimum motor impairment at 300 mg/kg, ip after 0.5 hrs by rotarod test; type: toxicity, organism-based; parameters: dose 300 mg/kg, route intraperitoneal; conditions: in vivo; summary of the method: as §4
[14] = system: Mus musculus; test: Anticonvulsant activity in mouse assessed as protection against electrically-induced seizure at 100 mg/kg, ip after 0.25 hrs by 6Hz psychomotor seizure test; type: functional, organism-based; parameters: dose 100 mg/kg; summary of the method: as §3
[15] = system: Mus musculus; test: Anticonvulsant activity in mouse assessed as protection against electrically-induced seizure at 100 mg/kg, ip after 0.5 hrs by 6Hz psychomotor seizure test; type: functional, organism-based; parameters: dose 100 mg/kg; summary of the method: as §3
[16] = system: Mus musculus; test: Anticonvulsant activity in mouse assessed as protection against maximal electroshock-induced seizures at 300 mg/kg, ip after 0.5 hrs; type: functional, organism-based; parameters: dose 300 mg/kg; summary of the method: as §2
[17] = system: Mus musculus; test: Anticonvulsant activity in mouse assessed as protection against electrically-induced seizure at 100 mg/kg, ip after 1 hr by 6Hz psychomotor seizure test; type: functional, organism-based; parameters: dose 100 mg/kg; summary of the method: as §3
[18] = system: Mus musculus; test: Anticonvulsant activity in mouse assessed as protection against maximal electroshock-induced seizures at 30 mg/kg, ip after 0.5 hrs; type: functional, organism-based; parameters: dose 30 mg/kg; summary of the method: as §2
[19] = system: Mus musculus; test: Neurotoxicity in mouse assessed as minimum motor impairment at 300 mg/kg, ip after 4 hrs by rotarod test; type: toxicity, organism-based; parameters: dose 300 mg/kg, route intraperitoneal; conditions: in vivo; summary of the method: as §4
[20] = system: Mus musculus; test: Neurotoxicity in mouse assessed as minimum motor impairment at 30 mg/kg, ip after 4 hrs by rotarod test; type: toxicity, organism-based; parameters: dose 30 mg/kg, route intraperitoneal; conditions: in vivo; summary of the method: as §4
[21] = system: Mus musculus; test: Anticonvulsant activity in mouse assessed as protection against maximal electroshock-induced seizures at 100 mg/kg, ip after 0.5 hrs; type: functional, organism-based; parameters: dose 100 mg/kg; summary of the method: as §2
[22] = system: Mus musculus; test: Anticonvulsant activity in mouse assessed as protection against subcutaneous pentylenetetrazole-induced seizures at 300 mg/kg, ip after 4 hrs; type: functional, organism-based; parameters: dose 300 mg/kg
[23] = system: Mus musculus; test: Neurotoxicity in mouse assessed as minimum motor impairment at 100 mg/kg, ip after 4 hrs by rotarod test; type: toxicity, organism-based; parameters: dose 100 mg/kg, route intraperitoneal; conditions: in vivo; summary of the method: as §4
[24] = system: Mus musculus; test: Anticonvulsant activity in mouse assessed as protection against electrically-induced seizure at 100 mg/kg, ip after 4 hrs by 6Hz psychomotor seizure test; type: functional, organism-based; parameters: dose 100 mg/kg; summary of the method: as §3
[25] = system: Mus musculus; test: Anticonvulsant activity in mouse assessed as protection against subcutaneous pentylenetetrazole-induced seizures at 30 mg/kg, ip after 4 hrs; type: functional, organism-based; parameters: dose 30 mg/kg
[26] = system: Mus musculus; test: Anticonvulsant activity in mouse assessed as protection against subcutaneous pentylenetetrazole-induced seizures at 30 mg/kg, ip after 0.5 hrs; type: functional, organism-based; parameters: dose 30 mg/kg
[27] = system: Mus musculus; test: Neurotoxicity in mouse assessed as minimum motor impairment at 30 mg/kg, ip after 0.5 hrs by rotarod test; type: toxicity, organism-based; parameters: dose 30 mg/kg, route intraperitoneal; conditions: in vivo; summary of the method: as §4
[28] = system: Mus musculus; test: Anticonvulsant activity in mouse assessed as protection against subcutaneous pentylenetetrazole-induced seizures at 100 mg/kg, ip after 0.5 hrs; type: functional, organism-based; parameters: dose 100 mg/kg
[29] = system: Mus musculus; test: Neurotoxicity in mouse assessed as electrically-induced clonic seizures at 100 mg/kg, ip after 0.25 hrs by rotarod test; type: toxicity, organism-based; parameters: dose 100 mg/kg, route intraperitoneal; conditions: in vivo; summary of the method: as §1

SMILES	Activity [1]	Activity [2]	Activity [3]	logP [5]	Activity [6]	Activity [7]	Activity [8]	Activity [9]	Activity [10]	Activity [11]	Activity [12]	Activity [13]	Activity [14]	Activity [15]	Activity [16]	Activity [17]	Activity [18]	Activity [19]	Activity [20]	Activity [21]	also measured
COc1ccc(NC(=S)NC(=O)Nc2ccc3c(c2)C(=O)C(=O)N3Cc2ccccc2)cc1	inactive	Non-toxic	inactive	2.39	Non-toxic	Active	inactive	inactive	Non-toxic	Non-toxic	Non-toxic	Non-toxic	Active	Active	Active	inactive	inactive	Non-toxic	Non-toxic	inactive	Activity [4]: Active; Activity [22]: inactive; Activity [23]: Non-toxic; Activity [24]: inactive; Activity [25]: inactive; Activity [26]: inactive; Activity [27]: Non-toxic; Activity [28]: inactive; Activity [29]: Non-toxic
O=C(NC(=S)Nc1ccccc1)Nc1ccc2c(c1)C(=O)C(=O)N2Cc1ccccc1Cl	inactive	Non-toxic	Active	3.18	Non-toxic	Active	inactive	inactive	Non-toxic	Non-toxic	Non-toxic	Non-toxic	Active	Active	Active	Active	inactive	Non-toxic	Non-toxic	inactive	Activity [22]: inactive; Activity [23]: Non-toxic; Activity [24]: inactive; Activity [25]: inactive; Activity [26]: inactive; Activity [27]: Non-toxic; Activity [28]: inactive; Activity [29]: Non-toxic
